Source: ChEMBL document CHEMBL4513216, “Probing the Open Global Health Chemical Diversity Library for Multistage-Active Starting Points for Next-Generation Antimalarials” (ACS Infect Dis, 2020)

Experiment: Toxicity liver stage against HepG2, at 10uM
Assay type: cell-based
Design: test concentration 10 uM, cell line HepG2-A16-CD81EGFP
Settings: human, HepG2-A16-CD81EGFP cells; read-out: INHIBITION
Method in brief: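 Uninfected HepG2-A16-CD81EGFP cells, 3 × 10^3 per well, 1536-well, plated on prespotted compound at 10 μM final, parasite-free screening media added to match infected plates; puromycin 10 μM positive, DMSO 0.5% negative; run in parallel with 48 h PbLuc assay at 37 °C, 5% CO2; viability by CellTiter-Glo luminescence, normalized to controls.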

CSCCC(C)(O)CNS(=O)(=O)Cc1ccc(F)cc1 (stereo not given)
cytotoxicity at 10 µM: -5.95%

CCN(c1ccc(C(=O)N(Cc2cnn(C)c2)C(C)C)cn1)C(C)C
cytotoxicity at 10 µM: 16.2%

Cc1ccc(CC(=O)N2CCOC(c3nc(C)n[nH]3)C2)cn1 (stereo not given)
cytotoxicity at 10 µM: -3.28%

CC(C)c1nn(C)c(N(C)C)c1CNCc1cccc2c1OCO2
cytotoxicity at 10 µM: -4.66%

NC(=O)CCS(=O)(=O)Cc1ccc(OCC(F)(F)F)cc1
cytotoxicity at 10 µM: -4.16%

O=C(NCc1cccs1)C1CCCN(c2cc(-n3cncn3)ncn2)C1 (stereo not given)
cytotoxicity at 10 µM: 0.827%

COCc1ncn2c1CN(S(=O)(=O)Cc1ccc(C)cc1)CC2
cytotoxicity at 10 µM: 0.854%

O=C1COc2ccccc2N1CCCn1cnnn1
cytotoxicity at 10 µM: 6.05%

O=C1C(Sc2nnnn2C2CC2)CCN1c1ccccc1F (stereo not given)
cytotoxicity at 10 µM: 4.05%

O=C(c1ccoc1)N(Cc1ccncc1)C1CC1
cytotoxicity at 10 µM: 1.45%

CN(C)C(CNS(=O)(=O)c1ccc(F)cc1F)c1cccn1C (stereo not given)
cytotoxicity at 10 µM: -13.9%

Cc1cc(-c2n[nH]c3c2CN(S(=O)(=O)c2ccsc2)CC3)c(C)o1
cytotoxicity at 10 µM: -15.8%

Cc1ccccc1C1(CNC(=O)NCCc2nnc3n2CCC3)CC1
cytotoxicity at 10 µM: 2.48%

COCc1ncn2c1CN(C(=O)c1ccc3ccccc3n1)CC2
cytotoxicity at 10 µM: 8.42%

O=C([C@H]1C[C@@H]2[C@@H](C1)OCCN2CC1CC1)N1CCCC1
cytotoxicity at 10 µM: -2.2%

COc1ccc(CNc2cc(-c3nc(C)no3)ccn2)c(OC)c1
cytotoxicity at 10 µM: 9.07%

O=C(CCS(=O)(=O)C1CCCC1)NCCc1cccnc1
cytotoxicity at 10 µM: 6.86%

COc1cccc(C(=O)NS(=O)(=O)c2cc(Cl)sc2Cl)c1OC(F)F
cytotoxicity at 10 µM: -0.268%

Cc1cc(C(F)(F)F)c2c(C3CCCN(C(=O)C4CC4)C3)noc2n1 (stereo not given)
cytotoxicity at 10 µM: -25.1%

CCCC(=O)N(C)Cc1cccc(OC(C)C)c1
cytotoxicity at 10 µM: -4.24%

CC(C(=O)N(C)C)S(=O)(=O)c1cc2c(cc1Cl)OCCO2 (stereo not given)
cytotoxicity at 10 µM: 7.71%

Cc1noc(C)c1CN1C(=O)[C@@H]2CC[C@H]1CN(C(=O)c1cscn1)C2
cytotoxicity at 10 µM: -10.6%

Cc1sc2nc(SC(C)c3nc(C(C)C)no3)nc(N)c2c1C (stereo not given)
cytotoxicity at 10 µM: -2.4%

Cc1cc(CS(=O)(=O)N(C)C(C)c2ccc(F)cc2)on1 (stereo not given)
cytotoxicity at 10 µM: 6.72%

NC(=O)Cn1cc(NC(=O)N2CCN(c3ccccc3)CC2)cn1
cytotoxicity at 10 µM: -8.45%

CCC(=O)NC1CCCN(C(=O)c2ccc(OCC3CC3)nc2)C1 (stereo not given)
cytotoxicity at 10 µM: 15.2%

CN(C)c1ncccc1CNC(=O)N1CCCC1CN1CCCCC1 (stereo not given)
cytotoxicity at 10 µM: -0.986%

NCc1cnn(-c2ccccc2C(=O)N2CCCC(C(N)=O)C2)c1 (stereo not given)
cytotoxicity at 10 µM: 1.2%

COc1ccccc1-c1cc(NC(=O)CCC2CCCO2)[nH]n1 (stereo not given)
cytotoxicity at 10 µM: -0.394%

Cn1nccc1-c1cnc2n1CCC21CCN(C(=O)C2(C)CC2)CC1
cytotoxicity at 10 µM: -123%

O=C(c1sccc1C1CC1)N1CCN(c2cnccn2)CC1
cytotoxicity at 10 µM: -2.92%

Cc1nc(-c2cnn(C)c2)sc1C(=O)NCc1cccc(CN(C)C)c1
cytotoxicity at 10 µM: 2.46%

COC(=O)CC(c1cnn(C)c1)c1oc(C)cc(=O)c1O (stereo not given)
cytotoxicity at 10 µM: 21.9%

Cc1nc(CN2CCCC(NCc3ccc(Cl)s3)C2)no1 (stereo not given)
cytotoxicity at 10 µM: -3.18%

CN(CC1Cc2ccccc2CN1C)C(=O)CSc1nccn1C (stereo not given)
cytotoxicity at 10 µM: -10.8%

CCc1nnc2n1CCN(C(=O)CCOc1ccc(C)cc1C)C2
cytotoxicity at 10 µM: 2.93%

CCOc1cncc(NCCc2nnc3ccccn23)n1
cytotoxicity at 10 µM: 9.84%

CCOc1nnc(CN(CC)CC(=O)NC(C)C)s1
cytotoxicity at 10 µM: 3.88%

CC(=O)c1ccc(OCC(=O)NS(=O)(=O)c2cccnc2)cc1
cytotoxicity at 10 µM: -18%

Cc1noc(CS(=O)(=O)C/C=C/c2ccccc2)n1
cytotoxicity at 10 µM: -10.9%

COc1ccc(OCc2cc(C(=O)N3CC=CC3)n[nH]2)c(Cl)c1
cytotoxicity at 10 µM: 7.26%

CCC(CN1CCOCC1)n1cncc1-c1ccc2c(c1)CCN2CC (stereo not given)
cytotoxicity at 10 µM: 14.9%

CCCN1CCC(CNC(=O)C2(c3cccc(C)c3)CC2)C1 (stereo not given)
cytotoxicity at 10 µM: -13.4%

CCCN(CC)c1cc(C2CCNCC2)nc(C)n1
cytotoxicity at 10 µM: -7.33%

COCCCc1nc(-c2ccc(S(=O)(=O)N3CCCC3)cc2)cs1
cytotoxicity at 10 µM: -46.3%

CCc1ncc(C(=O)N2CCC(Nc3ccc(C)nn3)CC2)s1
cytotoxicity at 10 µM: -7.94%

Cc1cnn(CC2CCCN2Cc2c(C)noc2C)c1 (stereo not given)
cytotoxicity at 10 µM: -15.8%

CCC(=O)N1CCC(c2nc(O)c3c(n2)CN(C2CCCCC2)CC3)C1 (stereo not given)
cytotoxicity at 10 µM: -15.7%

CCc1cnc(C)nc1N1CCC(Cc2cccc(C(=O)O)c2)C1 (stereo not given)
cytotoxicity at 10 µM: 2.42%

O=S(=O)(CCCNCCn1cccn1)c1ccccc1
cytotoxicity at 10 µM: 5.96%

CC1c2ncc(COc3cccnc3)n2CCN1C(=O)C1=CCCCC1 (stereo not given)
cytotoxicity at 10 µM: 3.39%

CCCN1CCC(NC(=O)NCCc2nc(CC)c(C)s2)CC1
cytotoxicity at 10 µM: -19%

O=C(Cn1cccnc1=O)NC(Cc1ccsc1)c1cccnc1 (stereo not given)
cytotoxicity at 10 µM: -25.7%

O=C(Cc1ccsc1)N1C[C@@H]2OCCN(CC3CCCO3)[C@@H]2C1 (stereo not given in full)
cytotoxicity at 10 µM: -4.42%

Cc1nn(CC(=O)NCCc2ccncc2)c(=O)n1Cc1ccccc1
cytotoxicity at 10 µM: 18.5%
